# Calls of active or inactive are those of the source. No cut-off for these calls is given here.
# Experiments:
# PC-12 [1] = test: Induction of neurite outgrowth in rat PC12 cells at 10 ug/mL after 7 days; format: functional, cell-based
# In short: (§1)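 Rat PC12 cells (ATCC CRL 1721) grown on collagen Type IV in RPMI 1640 with 10% heat-inactivated horse serum and 5% FBS, 37 °C, 5% CO₂. Seeded at 10,000 cells/well in collagen IV 96-well plates and allowed to adhere 24 h before compound. Tested in duplicate at final 100, 10 and 1 μg/mL; absolute EtOH as control. Neurite outgrowth and intercellular connections scored visually over 2 weeks.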
# Escherichia coli = test: Antibacterial activity against Escherichia coli after 16 hrs; format: functional
# Saccharomyces cerevisiae = test: Antifungal activity against Saccharomyces cerevisiae after 16 hrs; format: functional
# Bacillus subtilis = test: Antibacterial activity against Bacillus subtilis after 16 hrs; format: functional
# Jurkat = test: Growth inhibition of human Jurkat T cells at 1 ug/mL after 24 hrs; format: functional, cell-based
# In short: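 Cells kept in RPMI 1640 with 10% FBS at 37 °C, 5% CO₂. Harvested, counted and seeded at 200,000 cells/well (1 mL) in 48-well plates, then compound added. After 24 h incubation the cells were pelleted, washed in PBS and lysed. Lysate relative fluorescence measured on a fluorometer.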
# PC-12 [2] = test: Induction of neurite outgrowth in rat PC12 cells at 1 ug/mL after 6 days; format: functional, cell-based; in short: as §1
# PC-12 [3] = test: Induction of neurite outgrowth in rat PC12 cells assessed as neural extensions at 1 ug/mL after 5 days; format: functional, cell-based; in short: as §1
SMILES,MIC (Escherichia coli),MIC (Saccharomyces cerevisiae),MIC (Bacillus subtilis),Activity (PC-12 [1]),Activity (Jurkat),Activity (PC-12 [2]),Activity (PC-12 [3])
Cc1ccc(C2(C)CC(c3ccc(-c4ccccc4)cc3)=CC=C2C=O)o1 (stereo not drawn),> 100 µg/mL,> 100 µg/mL,> 100 µg/mL,–,Active,Active,Active
O=CC1=CC=C(c2ccc(-c3ccccc3)cc2)CC1c1ccc([N+](=O)[O-])cc1 (stereo not drawn),> 100 µg/mL,> 100 µg/mL,> 100 µg/mL,–,Active,–,–
O=CC1=CC=C(c2ccc3c(c2)Cc2ccccc2-3)CC1c1ccc([N+](=O)[O-])cc1 (stereo not drawn),> 100 µg/mL,> 100 µg/mL,> 100 µg/mL,–,Active,–,–
CC1=C(/C=C/C(C)=C/C=C/C2=CC=C(C=O)C(C)(/C=C/C=C(C)/C=C/C3=C(C)CCCC3(C)C)C2)C(C)(C)CCC1 (stereo not drawn),> 100 µg/mL,> 100 µg/mL,> 100 µg/mL,–,–,–,–
Cc1ccc(C2=CC=C(C=O)C(c3ccc([N+](=O)[O-])cc3)C2)o1 (stereo not drawn),> 100 µg/mL,> 100 µg/mL,> 100 µg/mL,–,–,–,–
CC1=CC=C(C=O)C(c2ccccc2)C1 (stereo not drawn),> 100 µg/mL,> 100 µg/mL,> 100 µg/mL,–,–,–,–

# Second part, led by results:
MIC (Escherichia coli),MIC (Saccharomyces cerevisiae),MIC (Bacillus subtilis),SMILES,Activity (PC-12 [1]),Activity (Jurkat),Activity (PC-12 [2]),Activity (PC-12 [3])
> 100 µg/mL,> 100 µg/mL,> 100 µg/mL,CN(C)c1ccc(C2CC(c3ccc4ccccc4c3)=CC=C2C=O)cc1 (stereo not drawn),Active,–,–,–
> 100 µg/mL,> 100 µg/mL,> 100 µg/mL,CN(C)c1ccc(C2CC(c3ccc(Cl)s3)=CC=C2C=O)cc1 (stereo not drawn),–,Active,–,–
> 100 µg/mL,> 100 µg/mL,> 100 µg/mL,CN(C)c1ccc(C2CC(c3ccc4c(c3)Cc3ccccc3-4)=CC=C2C=O)cc1 (stereo not drawn),–,–,–,–
> 100 µg/mL,> 100 µg/mL,> 100 µg/mL,CC1(c2ccc(Cl)s2)CC(c2ccc(Cl)s2)=CC=C1C=O (stereo not drawn),–,–,–,–
> 100 µg/mL,> 100 µg/mL,> 100 µg/mL,CN(C)c1ccc(-c2cc(-c3ccc4c(c3)Cc3ccccc3-4)ccc2C=O)cc1,–,–,–,–
> 100 µg/mL,> 100 µg/mL,> 100 µg/mL,CC(C)=CCCC1=CC=C(C=O)C(C)(c2ccc(C)o2)C1 (stereo not drawn),–,–,–,–

# Reference: ChEMBL document CHEMBL1156621, “Synthesis and cellular effects of cycloterpenals: cyclohexadienal-based activators of neurite outgrowth” (2008)
